Laboratory results taken from ChEMBL document CHEMBL3351252, “Design, synthesis, and structure-activity relationship studies of a series of [4-(4-carboxamidobutyl)]-1-arylpiperazines: insights into structural features contributing to dopamine D3 versus D2 receptor subtype selectivity” (J Med Chem, 2014).
Calls of active or inactive are those of the source. The rule behind the calls is not given here.

Legend:
[1] = organism: Homo sapiens; assay: Selectivity index, ratio of Ki for human D2LR to Ki or human D3R
[2] = target: T1, D(2) dopamine receptor (Homo sapiens, UniProt P14416); assay: Antagonist activity against human D2LR expressed in CHOK1 cells assessed as inhibition of pergolide-induced beta-arrestin translocation by beta-galactosidase based beta-arrestin recruitment assay; assay type: cell-based, CHO-K1
[3] = target: T1, D(2) dopamine receptor; assay: Agonist activity at human D2LR expressed in CHO-K1 cells assessed as stimulation of basal activity by beta-galactosidase based beta-arrestin recruitment assay; assay type: cell-based
Summary of the method: (§1)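 CHO-K1 cells expressing human D2L receptor, β-arrestin/β-galactosidase fragment-complementation assay. Cells plated 2500/well and grown 48 h at 37 °C. Test compounds given at 11 half-log points from 5 μM, 120 min at 37 °C. Detection reagent added and chemiluminescence read. Results given as % stimulation or inhibition of basal luminescence. Compounds counterscreened for β-gal inhibition.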

[4] = target: T1, D(2) dopamine receptor; assay: Inverse agonist activity at human D2LR expressed in CHO-K1 cells assessed as inhibition of basal activity by beta-galactosidase based beta-arrestin recruitment assay; assay type: cell-based; summary of the method: as §1
[5] = target: T2, D(3) dopamine receptor (Homo sapiens, UniProt P35462); assay: Antagonist activity against D3R in human U2OS cells assessed as inhibition of (+)-PD128907-induced beta-arrestin translocation by beta-galactosidase based beta-arrestin recruitment assay; assay type: cell-based
[6] = organism: Homo sapiens; assay: Selectivity index, ratio of IC50 for human D2LR to IC50 for human D3R by beta-galactosidase based beta-arrestin recruitment assay
[7] = target: T1, D(2) dopamine receptor; assay: Agonist activity against human D2R expressed in HEK293 cells assessed as inhibition of forskolin-induced adenyl cyclase activity at 10 times Ki relative to quinpirole; assay type: functional, cell-based
Summary of the method: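 Whole HEK 293 cells expressing human D2R, prelabelled with [2,8-3H]adenine for 75 min at 37 °C, then given 0.1 mM IBMX. […] Stopped with TCA. [3H]cAMP separated on Dowex/alumina. Inhibition normalized to 1 μM quinpirole. Mean ± SEM of ≥3 experiments.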

[8] = target: T2, D(3) dopamine receptor; assay: Displacement of [125I]IABN from human D3R expressed in HEK293 cell membranes by gamma counting method
[9] = target: T1, D(2) dopamine receptor; assay: Displacement of [125I]IABN from human D2LR expressed in HEK293 cell membranes by gamma counting method
[10] = target: T1, D(2) dopamine receptor; assay: Agonist activity at human D2R expressed in CHO cells assessed as stimulation of mitogenesis at 10 uM after 24 hrs by [3H]thymidine uptake assay relative to quinpirole; assay type: cell-based
Summary of the method: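 CHOp-D2 cells grown 48–72 h, then serum-starved 24 h. Exposed to 10 μM compound in serum-free α-MEM for 24 h at 37 °C. Pulsed 2 h with 0.25 μCi [3H]thymidine, trypsinized, filtered and counted. Stimulation expressed relative to maximal quinpirole. Two independent experiments.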

[11] = target: T2, D(3) dopamine receptor; assay: Displacement of [125I]IABN from chimeric human D3 receptor possessing extracellular loop II of D2 receptor expressed in HEK293 cell membranes by gamma counting method
Summary of the method: (§2)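 Membranes from HEK 293 cells stably expressing receptor, prepared in 50 mM Tris-HCl pH 7.4/10 mM EDTA/150 mM NaCl and stored at −80 °C. […] Nonspecific binding defined with 2 μM (+)-butaclamol. Filtered, gamma counted. IC50 from single-site nonlinear regression, converted to Ki.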

[12] = target: D(3) dopamine receptor (Homo sapiens, UniProt P35462, E90Q); assay: Displacement of [125I]IABN from human D3R E90Q mutant expressed in HEK293 cell membranes by gamma counting method; summary of the method: as §2
[13] = target: T1, D(2) dopamine receptor; assay: Displacement of [125I]IABN from chimeric human D2 receptor possessing extracellular loop II of D3 receptor expressed in HEK293 cell membranes by gamma counting method
[14] = target: D(3) dopamine receptor (Homo sapiens, UniProt P35462, E90A); assay: Displacement of [125I]IABN from human D3R E90A mutant expressed in HEK293 cell membranes by gamma counting method; summary of the method: as §2
[15] = target: T2, D(3) dopamine receptor; assay: Displacement of [125I]IABN from wild type human D3R expressed in HEK293 cell membranes by gamma counting method; summary of the method: as §2
[16] = target: D(3) dopamine receptor (Homo sapiens, UniProt P35462, S182I); assay: Displacement of [125I]IABN from human D3R S182I mutant expressed in HEK293 cell membranes by gamma counting method; summary of the method: as §2
[17] = target: T1, D(2) dopamine receptor; assay: Displacement of [125I]IABN from wild type human D2R expressed in HEK293 cell membranes by gamma counting method
[18] = target: T1, D(2) dopamine receptor; settings: CHO-K1, 500 nM
[19] = target: T1, D(2) dopamine receptor; assay: Antagonist activity against human D2R expressed in CHO cells assessed as inhibition of quinpirole-induced mitogenesis after 24 hrs by [3H]thymidine uptake assay; assay type: cell-based
Summary of the method: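 Serum-starved CHOp-D2 or CHOp-D3 cells given serial dilutions of test compound plus quinpirole (30 nM final). Incubated at 37 °C for 24 h (D2) or 16 h (D3). Then 2 h [3H]thymidine pulse, filtration and counting.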

[20] = target: T2, D(3) dopamine receptor; settings: CHO, 1 uM
[21] = target: T2, D(3) dopamine receptor; settings: CHO, 10 uM
[22] = target: T1, D(2) dopamine receptor; settings: CHO, 1 uM

T1 sequence (P14416 whole entry): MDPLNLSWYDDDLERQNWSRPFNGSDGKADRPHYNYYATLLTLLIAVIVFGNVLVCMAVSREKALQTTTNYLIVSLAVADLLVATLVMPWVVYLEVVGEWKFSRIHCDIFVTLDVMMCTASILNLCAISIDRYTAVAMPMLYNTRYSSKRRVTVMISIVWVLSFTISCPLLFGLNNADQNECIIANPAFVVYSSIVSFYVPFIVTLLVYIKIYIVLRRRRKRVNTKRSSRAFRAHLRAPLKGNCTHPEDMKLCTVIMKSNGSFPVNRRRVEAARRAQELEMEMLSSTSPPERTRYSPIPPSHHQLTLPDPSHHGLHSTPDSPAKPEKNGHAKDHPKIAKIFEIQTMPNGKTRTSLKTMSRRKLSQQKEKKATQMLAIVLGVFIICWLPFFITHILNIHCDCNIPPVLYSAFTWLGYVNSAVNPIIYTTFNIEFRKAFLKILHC
T2 sequence (P35462 whole entry): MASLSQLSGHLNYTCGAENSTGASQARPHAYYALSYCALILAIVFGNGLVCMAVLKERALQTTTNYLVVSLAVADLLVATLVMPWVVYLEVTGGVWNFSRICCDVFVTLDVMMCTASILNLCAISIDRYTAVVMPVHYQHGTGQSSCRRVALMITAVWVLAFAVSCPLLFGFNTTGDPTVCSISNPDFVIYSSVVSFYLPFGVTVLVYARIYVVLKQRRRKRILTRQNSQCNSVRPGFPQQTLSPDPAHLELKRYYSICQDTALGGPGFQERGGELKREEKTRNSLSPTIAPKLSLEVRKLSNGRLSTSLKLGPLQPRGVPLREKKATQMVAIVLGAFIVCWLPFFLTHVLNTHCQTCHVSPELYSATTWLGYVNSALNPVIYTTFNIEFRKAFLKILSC
Sequence of D(3) dopamine receptor (Homo sapiens, UniProt P35462, S182I) (P35462 as listed by the source S182I): as the sequence (P35462 whole entry) above, with G9S, S182I counted along it
Sequence of D(3) dopamine receptor (Homo sapiens, UniProt P35462, E90Q) (P35462 as listed by the source E90Q): as the sequence (P35462 whole entry) above, with G9S, E90Q counted along it
Sequence of D(3) dopamine receptor (Homo sapiens, UniProt P35462, E90A) (P35462 as listed by the source E90A): as the sequence (P35462 whole entry) above, with G9S, E90A counted along it

| SMILES | Ratio Ki [1] | IC50 [2] [nM] | Activity [3] | inhibition [4] | IC50 [5] [nM] | Ratio IC50 [6] | inhibition [7] [%] | Ki [8] [nM] | Ki [9] [nM] | Activity [10] [%] | further results |
| --- | --- | --- | --- | --- | --- | --- | --- | --- | --- | --- | --- |
| CC(C)(C)c1nc(N2CCN(CCCCNC(=O)c3cc4ccccc4[nH]3)CC2)cc(C(F)(F)F)n1 | 83 | 418 | inactive | inactive | 5.6 | 75 |  | 11 | 913 |  |  |
| CC(C)(C)c1nc(N2CCN(CCCCNC(=O)c3cn4cccnc4n3)CC2)cc(C(F)(F)F)n1 | 36 | 37 | inactive | inactive | 0.4 | 93 | 9.2 |  |  | < 1 |  |
| CN(C)Cc1c(C(=O)NCCCCN2CCN(c3cc(C(F)(F)F)nc(C(C)(C)C)n3)CC2)nc2ccccn12 | 10 |  | inactive | inactive |  | 30 | 8.9 |  |  |  | Ki [11]: 27 nM; Ki [12]: 19 nM; Ki [13]: 72 nM; Ki [14]: 16 nM; Ki [15]: 9.1 nM; Ki [16]: 16 nM; Ki [17]: 191 nM; inhibition [18]: < 30% |
| CC(C)(C)c1nc(N2CCN(CCCCNC(=O)c3sc4ncccc4c3N)CC2)cc(C(F)(F)F)n1 | 14 |  |  |  |  |  |  | 35 | 481 |  |  |
| CC(C)(C)c1nc(N2CCN(CCCCNC(=O)c3cn4ccccc4n3)CC2)cc(C(F)(F)F)n1 |  |  | inactive | inactive | 0.6 | 435 | -1.9 |  |  | 0 | inhibition [20]: < 30%; Ki [11]: 40 nM; Ki [12]: 20 nM; Ki [13]: 148 nM; Ki [14]: 13 nM; Ki [15]: 8.4 nM; inhibition [21]: 40%; Ki [16]: 12 nM; inhibition [22]: < 30%; Ki [17]: 702 nM |

More lines, main results first:

| Ratio Ki [1] | IC50 [2] [nM] | Activity [3] | inhibition [4] | IC50 [5] [nM] | Ratio IC50 [6] | inhibition [7] [%] | Ki [8] [nM] | Ki [9] [nM] | Activity [10] [%] | SMILES | further results |
| --- | --- | --- | --- | --- | --- | --- | --- | --- | --- | --- | --- |
| 4.5 | 248 | inactive | inactive | 409 | 0.6 | 19 |  |  |  | O=C(NCCCCN1CCN(c2ncnc3ccccc23)CC1)c1cn2ccccc2n1 |  |
| 25 |  |  |  |  |  |  | 148 | 3650 |  | Cc1cc(N2CCN(CCCCNC(=O)c3cn4ccccc4n3)CC2)nc(C(F)(F)F)n1 |  |
| 78 | 301 | inactive | inactive | 8.5 | 35 | 5.6 | 4.3 | 336 | < 20 | CC(C)(C)c1nc(N2CCN(CCCCNC(=O)c3nc4ccccc4[nH]3)CC2)cc(C(F)(F)F)n1 | IC50 [19]: 490 nM |
| 29 | 161 | inactive | inactive | 52 | 3.1 | 1.4 | 20 |  |  | O=C(NCCCCN1CCN(c2ccnc3ccccc23)CC1)c1cn2ccccc2n1 |  |
| 12 |  |  |  |  |  |  | 2010 | 24900 |  | Cc1nc(N2CCN(CCCCNC(=O)c3cn4ccccc4n3)CC2)cc(C(F)(F)F)n1 |  |
|  |  | inactive | inactive |  |  |  |  |  |  | CC(C)(C)c1nc(N2CCN(CCCCNC(=O)[C@H]3CC[C@H](c4ccccc4)CC3)CC2)cc(C(F)(F)F)n1 | inhibition [20]: < 30%; inhibition [21]: 40%; inhibition [22]: < 30% |
| 5.4 | 6.6 | inactive | inactive | 0.7 | 9.4 | 25 | 3.5 | 19 | < 20 | COc1ccccc1N1CCN(CCCCNC(=O)c2cn3ccccc3n2)CC1 | IC50 [19]: 26 nM |
